The values that follow come from ChEMBL document CHEMBL4431354, “Piperazic acid derivatives inhibit Gli1 in Hedgehog signaling pathway” (Bioorg Med Chem Lett, 2016).

Calls of active or inactive are those of the source. The calls are words filed in the database; no cut-off is given here.

In data set [1] the test system is Shh Light II. Kind of data set: Cytotoxicity against mouse Shh Light2 cells up to 150 uM after 40 hrs by MTT assay. The format is cell-based. The essentials: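 MTT viability in Shh-LIGHT2 cells (NIH-3T3 clone with Gli-dependent firefly and constitutive Renilla luciferase reporters) after 40 h exposure to doses up to 150 μM, under the same conditions as the Hh reporter assay.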

The test system of data set [2] is Shh Light II. The data set is described as follows: Effect on Smo expression in mouse Shh Light2 cells at 75 to 100 uM after 24 hrs by Western blot analysis. The class given is functional, cell-based. For orientation: A western blot detects proteins with antibodies after separation by electrophoresis.
Data set [3] deals with Shh Light II. Kind of data set: Effect on Ptch1 expression in mouse Shh Light2 cells at 75 to 100 uM after 24 hrs by Western blot analysis. The class given is functional, cell-based.
In data set [4] the test system is Shh Light II. The data set is described as follows: Effect on SuFu expression in mouse Shh Light2 cells at 75 to 100 uM after 24 hrs by Western blot analysis. The class given is functional, cell-based.
Data set [5] has as its system Shh Light II. The data set is described as follows: Effect on SHH expression in mouse Shh Light2 cells at 75 to 100 uM after 24 hrs by Western blot analysis. The class given is functional, cell-based.
Data set [6] has as its target T1, Zinc finger protein GLI1 (Homo sapiens) (UniProt P08151).
T1 sequence (whole entry): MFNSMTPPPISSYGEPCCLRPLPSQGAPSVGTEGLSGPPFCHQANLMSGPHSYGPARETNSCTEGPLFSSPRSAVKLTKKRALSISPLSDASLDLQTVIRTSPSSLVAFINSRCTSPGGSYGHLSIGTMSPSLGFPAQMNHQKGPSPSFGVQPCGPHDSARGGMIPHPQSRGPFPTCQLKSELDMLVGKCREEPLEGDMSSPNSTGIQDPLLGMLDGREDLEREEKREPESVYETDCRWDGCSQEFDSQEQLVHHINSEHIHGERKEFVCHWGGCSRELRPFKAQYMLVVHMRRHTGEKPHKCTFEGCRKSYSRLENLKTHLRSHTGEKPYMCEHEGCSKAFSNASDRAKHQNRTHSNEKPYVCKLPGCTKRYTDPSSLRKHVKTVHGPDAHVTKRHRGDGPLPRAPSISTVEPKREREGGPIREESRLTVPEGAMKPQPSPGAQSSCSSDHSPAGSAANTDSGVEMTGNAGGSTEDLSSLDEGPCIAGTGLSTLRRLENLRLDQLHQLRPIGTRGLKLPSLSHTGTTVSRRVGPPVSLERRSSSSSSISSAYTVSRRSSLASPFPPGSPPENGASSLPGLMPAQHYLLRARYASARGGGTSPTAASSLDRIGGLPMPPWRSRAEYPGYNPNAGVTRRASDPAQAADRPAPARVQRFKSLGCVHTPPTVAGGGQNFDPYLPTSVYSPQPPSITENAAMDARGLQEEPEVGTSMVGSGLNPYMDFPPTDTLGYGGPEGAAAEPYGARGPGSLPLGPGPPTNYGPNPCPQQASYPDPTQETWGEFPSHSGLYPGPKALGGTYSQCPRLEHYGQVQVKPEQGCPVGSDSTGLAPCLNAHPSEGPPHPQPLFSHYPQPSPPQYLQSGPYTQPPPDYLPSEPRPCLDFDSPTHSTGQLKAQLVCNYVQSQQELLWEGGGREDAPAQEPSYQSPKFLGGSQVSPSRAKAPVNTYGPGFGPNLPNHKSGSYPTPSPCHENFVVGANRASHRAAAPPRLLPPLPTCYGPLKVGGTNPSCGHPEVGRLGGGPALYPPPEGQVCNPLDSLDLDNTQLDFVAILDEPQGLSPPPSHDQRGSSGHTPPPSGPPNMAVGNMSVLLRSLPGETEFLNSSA
Kind of data set: Inhibition of Shh-N-induced Gli1 (unknown origin) expressed in mouse Shh Light2 cells assessed as Gli1-mediated mediated transcription at 50 uM incubated for 30 hrs by firefly luciferase assay. The class given is cell-based. The essentials:
(§1)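 Shh-LIGHT2 cells (NIH-3T3 clone stably carrying Gli-dependent firefly and constitutive Renilla luciferase) treated 30 h with graded compound concentrations in Shh-N conditioned medium; firefly luminescence read as percent inhibition versus Shh-N-stimulated DMSO control. Cyclopamine 10 µM positive control. Three independent experiments in triplicate, mean ± SD.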

For data set [7], the target named is T1, Zinc finger protein GLI1 (Homo sapiens). Kind of data set: Inhibition of Gli1 (unknown origin) expression in mouse Shh Light2 cells at 1 to 100 uM by Western blot analysis. The class given is cell-based. The essentials:
(§2)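 Gli1 protein immunoblotted in Shh-N-stimulated Shh-LIGHT2 cells after treatment with varying doses or 100 µM compound; GAPDH loading control; Shh-N-stimulated DMSO-treated cells as control; cyclopamine 10 µM positive control.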

Data set [8] has as its system Shh Light II. Kind of data set: Cell cycle arrest in mouse Shh Light2 cells assessed as accumulation at G0/G1 phase at 30 uM after 30 to 48 hrs by propidium iodide staining-based flow cytometry (reference value: 86.2%). The format is functional. For orientation: Flow cytometry measures light scatter and fluorescence of single cells or particles in a stream.
Data set [9] deals with Shh Light II. The data set is described as follows: Cell cycle arrest in mouse Shh Light2 cells assessed as accumulation at G2/M phase at 30 uM after 30 to 48 hrs by propidium iodide staining-based flow cytometry (reference value: 6.7%). The class given is functional.
The subject of data set [10] is Shh Light II. The data set is described as follows: Cell cycle arrest in mouse Shh Light2 cells assessed as accumulation at S phase at 30 uM after 30 to 48 hrs by propidium iodide staining-based flow cytometry (reference value: 3.6%). The class given is functional.
The test system of data set [11] is Shh Light II. Kind of data set: Cell cycle arrest in mouse Shh Light2 cells assessed as accumulation at subG0 phase at 30 uM after 30 to 48 hrs by propidium iodide staining-based flow cytometry (reference value: 3.4%). The class given is functional.
Data set [12] relates to Shh Light II. The data set is described as follows: Cell cycle arrest in mouse Shh Light2 cells assessed as accumulation at G0/G1 phase at 100 uM after 30 to 48 hrs by propidium iodide staining-based flow cytometry (reference value: 86.2%). The format is functional.
In data set [13] the test system is Shh Light II. Kind of data set: Cell cycle arrest in mouse Shh Light2 cells assessed as accumulation at G2/M phase at 100 uM after 30 to 48 hrs by propidium iodide staining-based flow cytometry (reference value: 6.7%). The class given is functional.
Data set [14] deals with Shh Light II. Kind of data set: Cell cycle arrest in mouse Shh Light2 cells assessed as accumulation at S phase at 100 uM after 30 to 48 hrs by propidium iodide staining-based flow cytometry (reference value: 3.6%). The format is functional.
Data set [15] has as its system Shh Light II. The data set is described as follows: Cell cycle arrest in mouse Shh Light2 cells assessed as accumulation at subG0 phase at 100 uM after 30 to 48 hrs by propidium iodide staining-based flow cytometry (reference value: 3.4%). The class given is functional.
Data set [16] has as its system Shh Light II. Kind of data set: Effect on SHH expression in mouse Shh Light2 cells at 25 to 50 uM after 24 hrs by Western blot analysis. The class given is functional, cell-based. The essentials:
(§3)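 Shh-LIGHT2 cells treated 24 h, then SHH and SuFu protein levels assessed by western blotting.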

The test system of data set [17] is Shh Light II. The data set is described as follows: Effect on SuFu expression in mouse Shh Light2 cells at 25 to 50 uM after 24 hrs by Western blot analysis. The class given is functional, cell-based. The essentials: as §3
The test system of data set [18] is Shh Light II. Kind of data set: Effect on Ptch1 expression in mouse Shh Light2 cells at 25 to 50 uM after 24 hrs by Western blot analysis. The class given is functional, cell-based.
For data set [19], the species on record is Mus musculus. The following applies: 0.5 to 50 uM.
Data set [20] concerns the target T1, Zinc finger protein GLI1 (Homo sapiens). The data set is described as follows: Inhibition of Gli1 (unknown origin) expression in mouse Shh Light2 cells at 100 uM by Western blot analysis. The format is cell-based. Put shortly: as §2
The target is the same in data set [21]. The data set is described as follows: Inhibition of Shh-N-induced Gli1 (unknown origin) expressed in mouse Shh Light2 cells assessed as Gli1-mediated mediated transcription up to 50 uM incubated for 30 hrs by firefly luciferase assay. The format is cell-based. Put shortly:
as §1

For data set [22], the system named is Shh Light II. Kind of data set: Cell cycle arrest in mouse Shh Light2 cells assessed as accumulation at G0/G1 phase at 10 uM after 30 to 48 hrs by propidium iodide staining-based flow cytometry (reference value: 86.2%). The format is functional.
The subject of data set [23] is Shh Light II. The data set is described as follows: Cell cycle arrest in mouse Shh Light2 cells assessed as accumulation at G2/M phase at 10 uM after 30 to 48 hrs by propidium iodide staining-based flow cytometry (reference value: 6.7%). The class given is functional.
Data set [24] concerns Shh Light II. Kind of data set: Cell cycle arrest in mouse Shh Light2 cells assessed as accumulation at S phase at 10 uM after 30 to 48 hrs by propidium iodide staining-based flow cytometry (reference value: 3.6%). The class given is functional.
Data set [25] concerns Shh Light II. Kind of data set: Cell cycle arrest in mouse Shh Light2 cells assessed as accumulation at subG0 phase at 10 uM after 30 to 48 hrs by propidium iodide staining-based flow cytometry (reference value: 3.4%). The class given is functional.

With `O=C(O)C1CCCNN1` (configuration not stated), the Activity entry in [1] was “Non-Toxic”; in data set [8] it was 82.9%; in data set [9], 7.8%; in [10] it was 4.4%; in data set [11] it was 4.7%; in data set [12] it was 81.3%. The figures for the Activity in data set [13], in data set [14] and in data set [15] were 8.3%, 4.9% and 5.2%, respectively. In addition, the result in [2], in data set [3], in data set [4] and in [5] was inactive. Moreover, the inhibition (in general, the percentage by which the read-out fell short of the control) in [6] was less than 50%; in data set [7] it was “Dose-dependent effect”.
On to `CN(C)C(=O)C1CCCNN1` (configuration not stated), for which the result in [16], in data set [17] and in data set [18] was inactive. For the same molecule, the Activity entry in [1] is recorded as “Non-Toxic”. In addition, in data set [19], the inhibition entry was “inactive”.
On to `O=C(O)C1CCCCNN1` (configuration not stated), for which the inhibition result in data set [6] and in data set [20] was “inactive” each time.
As to `O=C(O)C1CCCCN1` (configuration not stated), the inhibition result in data set [21] and in data set [7] was “inactive” throughout.
On to `CC1=C2C[C@H]3[C@@H](CC=C4C[C@@H](O)CC[C@@]43C)[C@@H]2CC[C@]12O[C@@H]1C[C@H](C)CN[C@H]1[C@H]2C` [CYCLOPAMINE], for which the Activity in data set [22] is reported as 84.1%; in data set [23], 7.7%; in [24], 4.7%; in [25] it was 3.2%.
Turning to `COC(=O)C1CCCCNN1` (configuration not stated), the inhibition result in [6] and in [20] was “inactive” in each case.
For `NC(=O)C1CCCNN1` (configuration not stated), the outcome in data set [16], in [17] and in [18] was inactive. In addition, the Activity entry in [1] is reported as “Non-Toxic”. In data set [19], the inhibition entry was “inactive”.
As for `COC(=O)C1CCCNN1` (configuration not stated), the inhibition entry in data set [6] and in data set [20] was “inactive” in each case.
